Measurements reported in ChEMBL document CHEMBL1147931, “3-(3,4,5-Trimethoxyphenyl)-1-oxo-2-propene: a novel pharmacophore displaying potent multidrug resistance reversal and selective cytotoxicity” (Bioorg Med Chem, 2007).
Activity calls are given as the source filed them. The rule behind the calls is not given here.

Key:
[1] = tested on: HSC-2; assay: Cytotoxicity against HSC2 cells; assay type: functional; conditions: Homo sapiens
Method in brief: (§1)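 Adherent cells pre-cultured 24 h in DMEM with 10% […] FBS, humidified 5% CO2, then exposed to a range of compound concentrations. Cells washed once with PBS, incubated 4 h in fresh medium with MTT, lysed in DMSO, viable cells read at 540 nm. CC50 from dose-response curves, average of two independent determinations.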

[2] = tested on: HSC-3; assay: Cytotoxicity against HSC3 cells; assay type: functional; conditions: Homo sapiens; method in brief: as §1
[3] = tested on: HSC-4; assay: Cytotoxicity against HSC4 cells; assay type: functional; conditions: Homo sapiens; method in brief: as §1
[4] = tested on: HL-60; assay: Cytotoxicity against human HL60 cells; assay type: functional
Method in brief: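 HL-60 cells grown in RPMI1640 plus 10% FBS in humidified 5% CO2, exposed to a range of compound concentrations. Viable cells counted by trypan blue exclusion. CC50 from dose-response curves, average of two independent determinations.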

[5] = Cytotoxicity against HGF cells; assay type: cell-based; conditions: human; method in brief: as §1
[6] = Cytotoxicity against HPLF cells; assay type: cell-based; conditions: human; method in brief: as §1
[7] = Cytotoxicity against HPC cells; assay type: cell-based; conditions: human; method in brief: as §1
[8] = tested on: HL-60; assay: Effect on apoptosis in human HL60 cells assessed as increase in caspase 3 activation at 4 uM after 4 hrs; assay type: functional, cell-based
[9] = tested on: HSC-2; assay: Effect on apoptosis in HSC2 cells assessed as increase in caspase 3 activation at 32 uM after 4 hrs; assay type: functional, cell-based; conditions: Homo sapiens
Method in brief: (§2)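 HSC-2 cells (2×10^6) grown in DMEM with 10% FBS in humidified 5% CO2, incubated 4 h with 4, 8, 16 or 32 µM compound; actinomycin D 1 µg/mL as positive control. Lysate (200 µg protein) incubated 2 h at 37 °C with DEVD-pNA (caspase-3), IETD-pNA (caspase-8) or LEHD-pNA (caspase-9); released pNA read at 405 nm. Mean of 2–3 experiments.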

[10] = tested on: HSC-2; assay: Effect on apoptosis in HSC2 cells assessed as increase in caspase 8 activation at 32 uM after 4 hrs; assay type: functional, cell-based; conditions: Homo sapiens; method in brief: as §2
[11] = tested on: HSC-2; assay: Effect on apoptosis in HSC2 cells assessed as increase in caspase 9 activation at 32 uM after 4 hrs; assay type: functional, cell-based; conditions: Homo sapiens; method in brief: as §2
[12] = tested on: HL-60; assay: Effect on apoptosis in human HL60 cells assessed as increase in caspase 9 activation above 8 uM after 4 hrs; assay type: functional, cell-based
[13] = tested on: HL-60; assay: Effect on apoptosis in human HL60 cells assessed as increase in caspase 8 activation above 8 uM after 4 hrs; assay type: functional, cell-based
[14] = tested on: HL-60; assay: Effect on apoptosis in human HL60 cells assessed as increase in caspase 3 activation above 8 uM after 4 hrs; assay type: functional, cell-based
[15] = tested on: HSC-2; assay: Effect on apoptosis in HSC2 cells assessed as increase in caspase 3 activation at 8 uM after 4 hrs; assay type: functional, cell-based; conditions: Homo sapiens; method in brief: as §2

| Compound | CC50 [1] [µM] | CC50 [2] [µM] | CC50 [3] [µM] | CC50 [4] [µM] | CC50 [5] [µM] | CC50 [6] [µM] | CC50 [7] [µM] | Activity [8] | Activity [9] | Activity [10] | Activity [11] | Activity [12] | Activity [13] | Activity [14] | Activity [15] |
| --- | --- | --- | --- | --- | --- | --- | --- | --- | --- | --- | --- | --- | --- | --- | --- |
| N[C@@H](Cc1ccc(N(CCCl)CCCl)cc1)C(=O)O [MELPHALAN] | 35 | 115 | 81 | 6 | > 200 | > 200 | > 200 | – | – | – | – | – | – | – | – |
| COc1ccc(/C=C2\CCC/C(=C\c3ccc([N+](=O)[O-])cc3)C2=O)cc1 | – | – | > 400 | – | – | – | – | – | – | – | – | – | – | – | – |
| COc1cc(/C=C2\CCCC/C(=C\c3ccc([N+](=O)[O-])cc3)C2=O)cc(OC)c1OC | 116 | 279 | 100 | 266 | 256 | 370 | 198 | – | – | – | – | – | – | – | – |
| COc1ccc(/C=C/C(=O)/C=C/c2ccc([N+](=O)[O-])cc2)cc1 | 6.3 | 16 | 12 | 25 | 81 | 193 | 141 | – | – | – | – | – | – | – | – |
| COc1cc(/C=C2\CC/C(=C\c3cc(OC)c(OC)c(OC)c3)C2=O)cc(OC)c1OC | 19 | 89 | 58 | 21 | 240 | 281 | 247 | – | – | – | – | – | – | – | – |
| COc1cc(/C=C2\CCC/C(=C\c3cc(OC)c(OC)c(OC)c3)C2=O)cc(OC)c1OC | 34 | 62 | 36 | 46 | 335 | 388 | 285 | – | – | – | – | – | – | – | – |
| COc1cc(/C=C2\CCC/C(=C\c3ccc([N+](=O)[O-])cc3)C2=O)cc(OC)c1OC | – | – | 1.5 | – | – | – | – | Active | Active | Active | inactive | – | – | – | – |
| COc1cc(/C=C2\CCCCCC2=O)cc(OC)c1OC | 214 | 200 | 269 | 31 | 262 | 291 | 277 | – | – | – | – | – | – | – | – |
| COc1cc(/C=C2\CCCC/C(=C\c3cc(OC)c(OC)c(OC)c3)C2=O)cc(OC)c1OC | 113 | 132 | 67 | 46 | 229 | 250 | 276 | – | – | – | – | – | – | – | – |
| COc1cc(/C=C/C(C)=O)cc(OC)c1OC | 55 | 72 | 41 | 47 | 159 | 263 | 188 | – | – | – | – | – | – | – | – |
| COc1cc(/C=C/C(=O)/C=C/c2ccc([N+](=O)[O-])cc2)cc(OC)c1OC | < 3.1 | 5.7 | 3.8 | 6.4 | 16 | 106 | 94 | – | – | – | Active | Active | Active | Active | Active |
